Test results published in ChEMBL document CHEMBL4513216, “Probing the Open Global Health Chemical Diversity Library for Multistage-Active Starting Points for Next-Generation Antimalarials” (ACS Infect Dis, 2020).

Assay: Toxicity liver stage against HepG2, at 10uM
Format: cell-based
Parameters: test concentration 10 uM, cell line HepG2-A16-CD81EGFP
Settings: human, HepG2-A16-CD81EGFP cells; read-out: INHIBITION
Summary of the method: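 Uninfected HepG2-A16-CD81EGFP cells, 3 × 10^3 per well, 1536-well, plated on prespotted compound at 10 μM final, parasite-free screening media added to match infected plates; puromycin 10 μM positive, DMSO 0.5% negative; run in parallel with 48 h PbLuc assay at 37 °C, 5% CO2; viability by CellTiter-Glo luminescence, normalized to controls.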

Row | Compound | cytotoxicity at 10 µM
1 | CC(C)(C)c1coc([C@@H]2COCCN2Cc2ccccc2)n1 | 2.72%
2 | CC[C@H]1CN2CC[C@H]1C[C@@H]2CNCc1ccc(OC)cc1 | -1.19%
3 | CN1CCC(N2C[C@H](O)C[C@H]2c2nc(Cc3ccccc3)no2)CC1 | 10.7%
4 | COc1ccc(NC(=O)c2nc3ccccc3n(C)c2=O)c(OC)c1 | 0.37%
5 | CCOC(=O)CNC(=O)c1cccnc1Sc1cc(OC)ccc1OC | 1.73%
6 | COC1CCN(C(=O)CC2CCCC2)CC(=O)N(C)c2ccccc21 (stereo not given) | -3.09%
7 | COC(=O)CC(c1ccc(OC)c(O)c1)c1oc(C)cc(=O)c1O (stereo not given) | -0.634%
8 | CC(C)(C)n1ncc2c1NC(=O)CSC2c1ccc2c(c1)OCO2 (stereo not given) | 0.148%
9 | O=C(NCC1(O)CCOc2ccccc21)Nc1ccccc1 (stereo not given) | -4.2%
10 | COc1ccc(C(=O)Nc2ccccc2-c2ccc(=O)n(C)n2)nn1 | 2.18%
11 | C1CC(CN2C[C@@H]3C[C@@H](c4nnc(C5CC5)o4)O[C@@H]3C2)CCO1 | 6.58%
12 | O=C(CC1CC1)N[C@@H]1CN(Cc2ccoc2)C[C@@H]2CCCO[C@@H]21 | 7.83%
13 | Cc1ccc(C(=O)N2CCc3ncnc(C)c3CC2)cc1F | 11.5%
14 | CCS(=O)(=O)N1CCN(C(=O)NC(C)C)CC2(CNC(=O)C2)C1 (stereo not given) | -0.82%
15 | CCOC(=O)CN1CCC2(CC1)CC(NC(=O)c1ccccn1)CO2 (stereo not given) | 2.17%
16 | O=C(CSC1CCc2ccccc2NC1=O)NCc1cccs1 (stereo not given) | -2%
17 | O=C(N[C@@H]1CN(c2ncccn2)[C@@H]2CCCO[C@@H]21)c1cnccn1 | -4.8%
18 | CCn1cc(Cl)c(C(=O)NCc2cnn(C)c2)n1 | -4.41%
19 | Cn1ncc2c1NC(=O)CC2c1ccc(F)cc1 (stereo not given) | 4.63%
20 | CC(C)N1CCCC(c2cc(C(F)(F)F)nc3nccn23)C1 (stereo not given) | -11.1%
21 | COCCN1CCN(Cc2cnc(C3(C)CCCCO3)nc2)CC1 (stereo not given) | 1.16%
22 | O=C(CC1CCN(c2cccnn2)CC1)NC1CCOCC1 | 0.671%

Row | Compound | cytotoxicity at 10 µM
23 | Nc1cc(-c2cncnc2C2CCN(C(=O)c3ccccc3)C2)ccn1 (stereo not given) | 1.32%
24 | O=C(O)c1ccc(Cc2cccc(F)c2)nc1 | 3.11%
25 | Cc1ccccc1CC(=O)N1C[C@@H](O)[C@H](N2CCC(F)(F)CC2)C1 | -14%
26 | Cc1c[nH]nc1C1CCN(C(=O)C2CCOCC2)C1 (stereo not given) | 4.71%
27 | CC(C)CC(=O)Nc1ccc(Oc2ccsc2C(=O)O)cc1 | 7.66%
28 | CCC(CO)NC(=O)Nc1cc(F)ccc1Br (stereo not given) | 11.9%
29 | Cc1csc(CNC(=O)CCCc2cccs2)n1 | -47.1%
30 | CN(C)c1cc(C(=O)Nc2cccnc2N2CCSCC2)ccn1 | -2.9%
31 | Cc1cc(Br)ccc1C(=O)NCCN1CCCCCC1 | -11.6%
32 | CCOC(C)c1nccn1Cc1c(C)noc1C (stereo not given) | 3.11%
33 | CC(C(=O)Nc1ccccc1F)S(C)(=O)=O (stereo not given) | -5.27%
34 | CCn1cnnc1C1CCN(C(=O)Cc2ccc(OC)c(F)c2)CC1 | -7.54%
35 | CN(Cc1ccco1)C(=O)NCc1ccnc(SC(C)(C)C)c1 | 14.4%
36 | COc1cccc(C2(CNC(C)c3nnc(C)o3)CCCC2)c1 (stereo not given) | -1.64%
37 | Cc1cnn(CC2CCCCN2C(=O)Cc2c(C)noc2Cl)c1 (stereo not given) | -5.43%
38 | Cc1cnc(CN(C)C2CCCN(c3cccnn3)C2)cn1 (stereo not given) | 10.4%
39 | Cc1cc(NC(=O)CNC(C)(C)c2ccccc2)on1 | -8.18%
40 | CN(CCc1ccncc1)C(=O)C1CSCN1C(=O)C(C)(C)C (stereo not given) | -8.2%
41 | Cc1ncc2c(n1)CN(CCOc1ccc3c(c1)CCC(=O)N3)CC2 | -8.12%
42 | CCn1c(CNC(=O)c2ccc(N(C)C)nc2)nc2ccccc21 | 4.5%
43 | Cc1nc(-c2ccsc2)sc1C(=O)N1CCn2c(C)nnc2C1 | -3.29%
44 | Cn1cc(S(=O)(=O)NC(=O)C2(c3ccccc3)CCC2)cn1 | -6.85%

Row | Compound | cytotoxicity at 10 µM
45 | COC(=O)NCC(=O)NC(c1ccc(Cl)cc1)C(F)(F)F (stereo not given) | 9.09%
46 | O=C(NCc1ccccc1CO)C1COc2ccccc21 (stereo not given) | 12.3%
47 | CCc1nc(C(=O)N2CC(C(C)C)Nc3ccccc32)c[nH]1 (stereo not given) | -0.0979%
48 | OC(COCc1ccco1)CN1CCC(Cn2cccn2)CC1 (stereo not given) | -1.73%
49 | Cc1cc(Cl)ccc1NCc1ccc(C(=O)N(C)C)[nH]1 | 7.31%
50 | CCN(CCC(F)(F)F)C(=O)Nc1cccc(N2CCOCC2)c1 | -8.02%
51 | CC(=O)c1cccc(OCCCC(=O)N(C)Cc2ccccn2)c1 | -24.4%
52 | Cc1noc(C)c1CCC(=O)NC(C)c1nnc2n1CCC2 (stereo not given) | -3.39%
53 | Cc1ccc(CN(C)C(=O)CN2CCCC2Cn2cccn2)o1 (stereo not given) | -10.4%
54 | Cc1cc(C)n(C2CN(Cc3noc(-c4ccccc4)n3)C2)n1 | -12.8%
55 | OCc1ccc(Cl)c(NCc2cccnc2)c1 | 3.12%
56 | N#CCSCCCN1CCN(C(=O)c2ccc(Cl)cc2)CC1 | -10.3%
57 | CC(C)C(C)NC(=O)Nc1ccc(CS(C)(=O)=O)cc1 (stereo not given) | -8.49%
58 | CN(Cc1cccnc1)[C@@H]1CN(C(=O)c2ccco2)[C@@H]2CCCO[C@H]12 | -108%
59 | CC1(C)CCN(S(=O)(=O)N2CCCC(c3cccc(C(=O)O)c3)C2)CC1 (stereo not given) | -0.879%
60 | COCCc1noc(CN2CCN(c3ccc(OC)cc3)C(=O)C2C)n1 (stereo not given) | 0.296%
61 | NC(=O)c1cccc(CC2CCN(C(=O)CCc3cccc(F)c3)C2)c1 (stereo not given) | -3.75%
62 | Cn1ncc2c(N3CCS(=O)(=O)CC3)nc(C3CCCC3)nc21 | -1.31%
63 | Cc1nc(CN2CC(=O)N(C)c3ccccc3C2=O)no1 | -3.78%
64 | CCC(CO)N(Cc1cccnc1)C(=O)c1ccoc1C (stereo not given) | -0.0979%
65 | Cn1cc(CN2CCCC(O)C2)c(-c2ccccc2F)n1 (stereo not given) | -2.31%
66 | Cc1cccnc1CNCC1(O)CCCN(CC(C)(C)C)C1=O (stereo not given) | -11.8%

Row | Compound | cytotoxicity at 10 µM
67 | CCC(CO)N(Cc1ccccn1)C(=O)c1ccc(=O)[nH]c1 (stereo not given) | -0.65%
68 | Cc1nc(N)nc(N2CCOc3ccc(CO)cc3C2)c1C | 4.23%
69 | Cc1cc(C)c2nc(CNC3CCNC3=O)cc(O)c2c1 (stereo not given) | 5.92%
70 | N#Cc1cccc(C(=O)N2CCC3(CCC(=O)N(C4CC4)C3)CC2)c1 | 0.194%
71 | CCc1nc(NC2CC(=O)N(CC3CCCCC3)C2)ncc1C (stereo not given) | -4.55%
72 | C1CCc2nnc(CNc3nc(C4CC4)nc4c3CCNCC4)n2CC1 | -7.39%
73 | CN1CCC2(CC1)CN(C(=O)c1cccc3cccnc13)CCN2C | 1.54%
74 | CC[C@@]1(O)CCN(C(=O)c2ccc(CN3CCCCCC3)cc2)C[C@H]1O | 8.44%
75 | CNCc1cn(C2CCN(CCC(C)c3ccccc3)CC2)nn1 (stereo not given) | 3.44%
76 | CC(C)CCn1cc(C(C(=O)O)N2CCC(N3CCSCC3)CC2)cn1 (stereo not given) | -1.09%
77 | COc1cccc(CC2(CO)CCCN(c3nccs3)C2)c1 (stereo not given) | -4.59%
78 | COc1ccccc1OC1CCN(Cc2ccc(N(C)C)nc2)CC1 | -11.8%
79 | Cc1nn(CC(=O)O)c(C)c1NS(=O)(=O)c1cccc2ccccc12 | -8.52%
80 | C[C@@H]1CN(C(=O)c2cc(COc3ccc4c(c3)OCO4)[nH]n2)C[C@H](C)O1 | -6.37%
81 | COc1ccc(-c2n[nH]cc2CN(C)CCCN2CCOCC2)c(F)c1 | -2.26%
82 | Cc1[nH]ccc1C(=O)N1CCC2(CC1)c1nc[nH]c1CCN2CC(C)C | 7.31%
83 | O=C(c1cccnc1O)N(Cc1ccsc1)CC1CCCO1 (stereo not given) | -12.3%
84 | Cc1nc(CCNC(=O)C2CC(=O)N(C(C)(C)C)C2)sc1C (stereo not given) | -13.2%
85 | Cc1cc(C(=O)N[C@@H]2CCNC[C@H]2O)ccc1Cl | -18.4%
86 | COc1ccc(S(=O)(=O)NC(=O)COC2CCCCC2)cc1C | -3.56%
87 | CCn1cnnc1CNC(=O)N1CCN(c2ccccc2OC)CC1 | -6.02%
88 | Cc1cnn(C2CN(CC(=O)NCCOc3ccccc3)C2)c1 | -16.7%

Row | Compound | cytotoxicity at 10 µM
89 | c1ccc(OCc2cscn2)c(CNC2CCc3ncnn3C2)c1 (stereo not given) | -9.42%
90 | COC(=O)c1ccc(N2CCN(C(=O)c3ccc(O)nc3)C(C)C2)cc1 (stereo not given) | -4.5%
91 | COc1c(C)cnc(CN2CCOC(Cn3cncn3)C2)c1C (stereo not given) | -3.36%
92 | O=C1C(NS(=O)(=O)c2ccc(F)cc2F)CCN1Cc1ccccc1 (stereo not given) | -0.885%
93 | CCc1noc(C(C)N2CCC(C)CC2)n1 (stereo not given) | -7.6%
94 | Cc1cc(CN2CCN(C(=O)Nc3cccnc3)CC2)on1 | -7.72%
95 | CCc1cnc(CN2CCCC2c2noc(C3CC3)n2)o1 (stereo not given) | -4.84%
96 | O=C(CCOc1ccc(Cl)cc1)N1CCN(c2cnccn2)CC1 | -2.65%
97 | CCC(CN1CCCC1)n1cncc1-c1cnn(Cc2ccccc2)c1 (stereo not given) | 3.92%
98 | COCCNC(=O)c1sc2ccccc2c1C1CCC(CN)CC1 (stereo not given) | -2.98%
99 | Cc1ccc(C(=O)N2CCO[C@H]3[C@@H](OCc4ccccn4)CC[C@@H]32)o1 | -2.42%
100 | CN(C)CCO[C@H]1CN(Cc2ccoc2)[C@@H]2COC[C@H]12 | -1.23%
101 | Cn1cc(N2CC3(CCN(CC4CC4)CC3)OCC2=O)cn1 | -6.86%
102 | CNC(=O)[C@H]1CO[C@H]2CCN(c3ncc(F)cn3)C[C@H]2C1 | -0.0253%
103 | O=C(NC[C@]12COC[C@H]1CN(CC1CCOCC1)C2)c1ccco1 | -72.1%
104 | CN(C)CCOCC1CN(Cc2ccncc2)Cc2nnn(C)c21 (stereo not given) | 3.66%
105 | COCCN1C[C@@H]2CN(Cc3ccsc3)CCC[C@]2(C(=O)O)C1 | -10.6%
106 | CCC(C)N1CCC2(CC1)CN(c1cncnc1)C(=O)CO2 (stereo not given) | -0.414%
107 | Cc1nn(C)c(N(C)C)c1CNCc1ccc(OCC(N)=O)cc1 | 1.25%
108 | CN(C)C(=O)c1cnc2n1CCN(Cc1ccsc1)C2 | -68%
109 | O=C(NCc1cccs1)[C@@H]1CC[C@@H]2[C@@H](CCN2c2ncccn2)O1 | -0.53%
110 | CNc1nc2cn(CCc3ccc(C)cc3)c(=O)c-2c[nH]1 | 6.36%
